Rows were chosen to be rich in hits. Some 3.1% of all compounds tested hit in one or more screens of this group.
KCNK9 inh: human KCNK9 channel inhibition; 310,000 compounds, 1.2% hits; B-score at 10 µM; HEK293 KCNK9, FluxOR thallium flux fluorescence; stronger effect = lower value; Q9NPC2;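 active = ratio B-score over 3 SD below the library mean, with starting fluorescence within 5 SD of its mean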;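 note: negative B-score means less thallium flux so channel inhibition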
KCNQ1 block: human KCNQ1 channel inhibition | P51787 | CHO-K1 KCNQ1, FluxOR thallium flux fluorescence; stronger effect = higher value | B-score at 10 µM | 310,000 compounds, 1.3% hits | AID 2642;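 active = compounds whose thallium flux B-score, printed positive for inhibition, exceeds three library SD while starting fluorescence stays within three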;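 note: channel opened by potassium depolarization with thallium stimulus after 20 min compound exposure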
Target sequence (P51787 whole entry, looked up): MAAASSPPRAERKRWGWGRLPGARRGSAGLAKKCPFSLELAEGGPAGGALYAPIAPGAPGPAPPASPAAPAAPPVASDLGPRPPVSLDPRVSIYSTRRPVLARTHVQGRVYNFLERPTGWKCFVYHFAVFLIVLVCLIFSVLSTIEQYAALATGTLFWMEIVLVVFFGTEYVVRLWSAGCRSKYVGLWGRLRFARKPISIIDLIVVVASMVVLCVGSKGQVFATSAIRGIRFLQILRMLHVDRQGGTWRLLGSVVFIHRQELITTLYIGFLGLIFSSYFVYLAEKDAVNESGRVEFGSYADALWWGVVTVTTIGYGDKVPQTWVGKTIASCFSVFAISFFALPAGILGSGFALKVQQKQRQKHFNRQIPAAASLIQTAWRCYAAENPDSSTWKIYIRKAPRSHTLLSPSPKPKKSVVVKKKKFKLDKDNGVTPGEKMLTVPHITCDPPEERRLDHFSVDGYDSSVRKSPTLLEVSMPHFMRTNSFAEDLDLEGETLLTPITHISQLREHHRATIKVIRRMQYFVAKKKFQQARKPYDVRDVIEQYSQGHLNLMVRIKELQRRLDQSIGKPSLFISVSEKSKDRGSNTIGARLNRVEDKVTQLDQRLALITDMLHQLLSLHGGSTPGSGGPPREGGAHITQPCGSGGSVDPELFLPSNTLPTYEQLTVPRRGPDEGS
KCNQ1 act: potentiates or activates the human KCNQ1 potassium channel; CHO-K1 KCNQ1, thallium flux FluxOR fluorescence; stronger effect = higher value; B-score at 10 µM; 310,000 compounds, 0.35% hits; AID 2648;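 active = fluorescence ratio B-score, a plate-corrected score, at least three library SD, with initial intensity B-score within 5 SD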
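System: Stable KCNQ1 CHO-K1 line | Incubation: 90 min dye loading and 20 min compound exposure, both at room temperature | Measure: Ratio B score | Medium: Assay buffer for compound exposure, DMSO matched across wells | Compound dosing: Single-concentration screen | Probe or stimulus: K+/Tl+ depolarizing stimulus | Measured by: Kinetic FluxOR fluorescence, 10 s baseline plus 110 s post-stimulus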
hERG rescue: shields human hERG channel from block by proarrhythmic agents. 310,000 compounds, 0.51% hits. Q12809. AID 1511. CHO-hERG, FluxOR thallium flux, dofetilide IC70 present. activation (rescue from dofetilide block), less the hit threshold, % at 10 µM;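 active = activation above the mean of controls blocked by dofetilide plus 5 SD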;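 note: thallium influx through hERG after potassium depolarization seen as dye fluorescence rise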
KCNK3 inh: human KCNK3 channel inhibition, primary screen; O14649; CHO-KCNK3 thallium flux, FluxOR fluorescence; stronger effect = lower value; B-score at 10 µM; 340,000 compounds, 0.84% hits;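 active = B-score under library mean minus 4 SD, starting fluorescence ratio at most library mean plus 5 SD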;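 note: more negative B-score means stronger inhibition of thallium flux through KCNK3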
Numbers without * were called inactive; i = inactive; / = no result given.

SMILES	KCNK9 inh	KCNQ1 block	KCNQ1 act	hERG rescue	KCNK3 inh
COc1cc(OC)c(C(=O)OCC(=O)N(Cc2ccccc2)C(C)(C)C)cc1OC	i	i	i	-12.3	i
Cc1cc(Cl)cc(C)c1OCCOCCNCc1ccccc1	i	i	i	-14.2	i
CCN(CC)C(=S)NC(=O)c1ccc(OC)c(Br)c1	i	i	8*	2.6	i
Cc1nc(SCC(=O)N2CCN(c3ccccc3)CC2)n[nH]1	i	i	i	-8.8	i
CCOC(=O)c1nn(-c2ccc(Cl)cc2Cl)c(=N)c(C#N)c1C	i	6*	i	-9.5	/
COC(=O)[C@H](C)NC(=O)Nc1cc(Cl)ccc1C	i	i	13*	0.7	i
O=C(CN1C(=O)NC2(CCCCCC2)C1=O)NCc1ccccc1Cl	/	/	/	/	i
Cc1ccc(OCC(=O)NNC(=O)C(=O)NC(C)(C)C)cc1	i	i	8*	2.7	i
Cc1cccc(NC(=S)N=Nc2c(O)n(CN3CCOCC3)c3ccccc23)c1C	i	i	i	-3.4	i
Cc1ccc(NC(=S)N/N=C/c2c(Cl)cccc2Cl)c(C)c1	i	i	i	7.7*	i
CCOc1ccc(C(c2c(NC(=O)c3ccco3)sc(C)c2C)N2CCOCC2)cc1 (stereo not drawn)	/	/	/	/	-10.6*
O=C(CC1(c2ccc(Cl)cc2)C2CC3CC(C2)CC1C3)NCCO (stereo not drawn)	i	i	i	-10.0	i
COc1ccc(NC(=O)C2=CC(c3ccc(C)cc3)=NS(=O)(=O)N2C)cc1OC	i	i	i	-11.6	i
O=[N+]([O-])c1cc(S(=O)(=O)Nc2ccccc2)ccc1NCc1ccccc1	-6.57*	i	i	-4.2	i
Cc1sc(-c2c(C#N)c(N)nc3c2CCCCCC3)cc1[N+](=O)[O-]	i	i	i	-14.6	i
CC(C)c1ccc(NC2CCCN(C(=O)C3=NN(C)C(=O)CC3)C2)cc1 (stereo not drawn)	i	i	i	-7.7	i
Cc1ccc(S(=O)(=O)N2CCN(C(=O)CNC(=O)c3ccc(Br)o3)CC2)cc1	i	i	i	-18.0	i
CCCCCCCCCCn1ccc(=N)cc1	i	9*	i	-24.4	i
c1ccc(-c2cnc(CSc3nnc4ccccn34)o2)cc1	i	i	i	-5.6	i
CC1(C)SC(=S)N(NC(=O)Nc2ccccc2)C1N(O)C(=O)Nc1cccc2ccccc12 (stereo not drawn)	i	9*	i	-10.7	i
COc1cc(/C=C2\C(=N)N3N=C(S(C)(=O)=O)SC3=NC2=O)ccc1OC(=O)c1cccs1	i	i	i	-12.1	i
O=C(Nc1ccccc1)Nc1cccc2ccccc12	i	i	i	-7.4	i
Cc1ccc2c(c1)sc1nc(=O)ccn12	i	i	i	6.7*	i
Cc1ccccc1NC(=O)c1cccc2c1C(=O)N(C1CCCCC1)C2	i	i	i	-8.8	i
Cc1ccc(NC(=O)c2sccc2-n2cccc2)c(C)c1	-8.09*	i	i	-17.2	i
SMILES	KCNK9 inh	KCNQ1 block	KCNQ1 act	hERG rescue	KCNK3 inh
O=C(Nc1ccccc1)c1cccc(S(=O)(=O)NCc2ccco2)c1	i	i	i	7.3*	i
S=C(c1ccc(-c2cccc(Cl)c2)o1)N1CCOCC1	i	i	i	-10.1	i
CCN(CC)CCC=C(c1cccs1)c1cccs1	/	/	/	/	i
CCOC(=O)c1ccc(N/C=C/C(=O)c2ccccc2)cc1	i	i	i	-5.6	i
COc1ccc(S(=O)(=O)N2CCN(C(=O)c3ccco3)CC2)c(C)c1C	i	i	i	-7.3	i
Cc1nn(-c2cccc(Cl)c2)c(Cl)c1/C=N/NC(=O)c1cccnc1	-7.43*	i	i	-9.3	i
CCN(CC)c1ccc(/C=C2\C(=O)c3ccc(C(=O)O)cc3C2=O)cc1	/	/	/	/	i
O=C(c1sc2ccccc2c1Cl)N(Cc1ccccc1)C1CCS(=O)(=O)C1 (stereo not drawn)	i	i	i	-9.1	i
COc1ccc(-n2nnnc2/C=C\Nc2ccccc2C(=O)c2ccccc2)cc1	i	i	i	-13.4	i
O=C(COc1ccc2ccccc2c1)NNC(=O)Nc1ccccc1F	i	i	i	-6.9	i
Cc1cc(Sc2ncnc(N)c2[N+](=O)[O-])ncn1	i	6*	i	-24.5	i
Cc1ccc(Cl)cc1NC(=S)N/N=C/c1cccc2ccccc12	i	i	11*	8.5*	i
Nc1c(C(=O)NCC2CCCO2)sc2nc3c(c(-c4ccco4)c12)CC/C3=C\c1ccco1 (stereo not drawn)	/	/	/	/	-12.1*
OC(CSc1ccccc1Cl)CN1CCN(c2ccc(F)cc2)CC1 (stereo not drawn)	i	i	i	-16.7	i
Cc1ccc(C23CC4CC(CC(C(=O)NN)(C4)C2)C3)cc1	i	i	i	-4.3	i
O=C(CCCN1C(=O)c2ccccc2C1=O)Oc1ccc(F)cc1	i	i	i	-2.8	i
CCn1nc(C)c(/C=N/NC(=S)Nc2ccc(Cl)cc2Cl)c1C	i	i	i	4.8*	i
CC(C)(C)c1ccc(-c2nnc(SCCC#N)n2C2CCCC2)cc1	i	6*	i	-17.7	i
CC1CCC(C(C)C)C(OC(=O)CSc2nc(N)cc(=O)[nH]2)C1 (stereo not drawn)	i	i	i	-13.3	i
Cn1c(Cl)c(C(=O)Nc2ccccc2)c2ccccc21	/	/	/	/	i
Cc1nc(SCc2cccc(F)c2)c2oc3ccccc3c2n1	i	i	i	5.0*	i
Cc1nn(-c2ccccc2)c(Cl)c1/C=C1\SC(=S)NC1=O	i	i	28*	18.9*	i
CN1/C(=C\C=O)C(C)(C)c2ccccc21	i	i	i	-3.4	i
C=CCn1c(C)nnc1SCC(=O)NC1CCCCC1	i	i	i	-3.7	i
O=C(CSc1nncn1-c1ccccc1)Nc1cc(F)ccc1F	i	i	i	-4.4	i
COc1ccc(-c2csc(NC(=S)NC(=O)c3ccco3)n2)cc1Br	i	i	i	11.4*	i
